Data on five compounds can be found in ChEMBL document CHEMBL3351903, “A potent HDAC inhibitor, 1-alaninechlamydocin, from a Tolypocladium sp. induces G2/M cell cycle arrest and apoptosis in MIA PaCa-2 cells” (J Nat Prod, 2014).

As usually defined, the TGI is the concentration at which net growth stops. Low values mean more potent growth arrest, high ones less potent growth arrest. By half-life is commonly meant the time needed for the level to fall by half in the phase considered. Lower therefore signals rapid decline.

Data set [1] can be described thus: (§1) Antiproliferative activity against human MIAPaCa2 cells after 48 hrs by MTT assay. The format is functional. The note with it: MIA PaCa-2, 48 h. In short, it runs like this: (§2)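 Cells held in RPMI with 5% FetalClone III and penicillin/streptomycin (50 U/mL, 50 μg/mL); hTERT-HPNE also given 10 ng/mL recombinant human EGF; used within 3 months of thaw. 48 h compound exposure, DMSO ≤1% final, then MTT.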
In general terms: Tetrazolium dyes change colour on reduction, which living cells bring about.

Data set [2] is described as follows: Antiproliferative activity against human PANC1 cells after 48 hrs by MTT assay. In kind it is functional. The following applies: PANC-1, 48 h; for CC50: read-out: LC50 (the source's name). In short, it runs like this:
as §2

A short description of data set [3]: Antiproliferative activity against hTERT expressing immortalized human HPNE cells after 48 hrs by MTT assay. The format is functional. The following applies: for CC50: read-out: LC50 (the source's name). In short, it runs like this: as §2
In data set [4] the test system is MIA PaCa-2. The data set can be described thus: Induction of cell cycle arrest in human MIAPaCa2 cells assessed as accumulation at G1 phase at 20 nM after 20 hrs by propidium iodide staining based flow cytometry (reference value: 50.2%). In kind it is functional. In short, it runs like this:
(§3)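 MIA PaCa-2 cells exposed 20 h to 8 or 20 nM, with vehicle-treated cells as comparison. Cells stained with propidium iodide and analysed by flow cytometry. Cell cycle phase distributions calculated by modelling software.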
(In flow cytometry, cells or beads pass a laser one at a time.)

Data set [5] relates to MIA PaCa-2. The data set can be described thus: Induction of cell cycle arrest in human MIAPaCa2 cells assessed as accumulation at S phase at 8 nM after 20 hrs by propidium iodide staining based flow cytometry (reference value: 30.6%). The format is functional. In short, it runs like this: as §3
Data set [6] concerns MIA PaCa-2. The data set can be described thus: Induction of PARP cleavage in human MIAPaCa2 cells at 8 nM after 20 hrs by SDS-PAGE and immunoblotting. The format is functional, cell-based. Summed up:
(§4)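 MIA PaCa-2 cells treated 20 h with vehicle, 8 or 20 nM. Total cell lysates run on SDS-PAGE and immunoblotted with a PARP antibody recognizing full-length and cleaved forms. Detection by HRP-conjugated secondary antibody.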
(In general: In western blotting, separated proteins are transferred to a membrane and probed.)

In data set [7] the test system is MIA PaCa-2. In words: Induction of PARP cleavage in human MIAPaCa2 cells at 20 nM after 20 hrs by SDS-PAGE and immunoblotting. The format is functional, cell-based. Summed up: as §4
The target in data set [8] is Histone deacetylase (Homo sapiens) (UniProt Q13547+O15379+Q9UBN7+Q92769+Q9UQL6+Q8WUI4+Q9BY41+Q96DB2+P56524+Q9UKV0+Q969S8). In words: Inhibition of HDAC in human HeLa cell lysates after 30 mins by fluorescence based assay. The format is protein assay. Summed up:
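Fluorometric kit assay using HeLa cell lysate with 100 μM acetylated substrate in assay buffer. Compound added at 20-fold stock, 30 min at 30 °C. Developer then releases the fluorophore from deacetylated substrate; read at ex 355/em 460 nm. Triplicate wells normalized to signal without inhibitor; IC50 by nonlinear regression.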

Data set [9] relates to MIA PaCa-2. In words: Antiproliferative activity against human MIAPaCa2 cells exposed to 25 nM compound incubated in human serum for 5 to 30 mins measured after 48 hrs by MTT assay. In kind it is functional, cell-based. Summed up:
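Compound DMSO stock mixed 1:10 with human type AB serum and held at room temperature for 5, 10, 15 or 30 min. Aliquots then added to 5000 MIA PaCa-2 cells per well, 25 nM final. Cells grown 48 h, then viability read by MTT.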

The test system of data set [10] is MIA PaCa-2. The description is as §1. The format is functional. Summed up:
as §2

Data set [11] can be described thus: Half life in freshly prepared rat serum. The format is ADME, cell-free.
Data set [12] is described as follows: Half life in rat whole blood. The format is ADME, tissue-based.

The source made the active and inactive calls. Where a SMILES comes first, the peptide text is derived from it. [ ]: non-standard residue; d: D form. ξ: configuration not given here. Aoe(9ξ) = N[C@@H](CCCCCC(=O)C1CO1)C(=O)O; dPip = O=C(O)[C@H]1CCCCN1 A value given as a limit tells only on which side of the number the result lay.

`C[C@@H]1NC(=O)[C@H](CCCCCC(=O)[C@@H]2CO2)NC(=O)[C@H]2CCCN2C(=O)[C@H](Cc2ccccc2)NC1=O`: the TGI is 0.0088 µM in data set [1], 0.05 µM in data set [2] and 0.66 µM in [3]. The CC50 in [2] and in [3] was above 10 µM throughout. Besides, the values for the Activity in the data set on MIA PaCa-2 [4] and with MIA PaCa-2 [5] were 19.6% and 34.6%, respectively. The result in the data set with MIA PaCa-2 [6] and with MIA PaCa-2 [7] was Active. Also, in data set [8], the inhibition result was “Dose-dependent effect”. Besides, the inhibition result in the data set on MIA PaCa-2 [9] was “Active”.

Turning to `CCC(=O)CCCCC[C@@H]1NC(=O)[C@H]2CCCCN2C(=O)[C@H]([C@@H](C)CC)NC(=O)[C@H](Cc2cn(OC)c3ccccc23)NC1=O`, in the data set with MIA PaCa-2 [10], the “growth inhibition (GI)” value was “Active”.

Regarding `O=C(CCCCCCC(=O)Nc1ccccc1)NO` [VORINOSTAT], the CC50 is 4.85 µM in data set [1] (read-out: LC50 (the source's name)), above 10 µM in data set [2] and above 10 µM in [3]. In addition, in [3], the TGI was above 10 µM.

For the compound `O=C(CCCCC[C@@H]1NC(=O)[C@H]2CCCCN2C(=O)[C@H](Cc2ccccc2)NC(=O)[C@H](Cc2ccccc2)NC1=O)C1CO1` (some centres undefined) (cyclo(FF[dPip][Aoe(9ξ)])), in the data set with MIA PaCa-2 [10], the “growth inhibition (GI)” value is “Active”.

For the compound `CC1(C)NC(=O)[C@H](CCCCCC(=O)[C@H]2CO2)NC(=O)[C@H]2CCCN2C(=O)[C@H](Cc2ccccc2)NC1=O` [CHLAMYDOCIN], the half-life was 8.7 min in data set [11] and 0.68 to 3.6 min in data set [12].
